# Calls of active or inactive are those of the source. No cut-off for these calls is given here.
# How the values were obtained:
# [1] = tested on: Influenza A virus; test: Antiviral activity against Influenza virus A/PR/8/34 infected in MDCK cells assessed as reduction in viral titer at 50 uM after 48 hrs by hemagglutinination assay relative to untreated control; assay type: functional, A/Puerto Rico/8/1934(H1N1)
# In short: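 MDCK monolayers infected with A/PR/8/34 at MOI 0.1 for 48 h, with 50 µM compound throughout. Supernatant logTCID50 determined by hemagglutination (Reed–Muench). Fold decrease obtained by subtracting each logTCID50 from the DMSO-control value and taking the inverse log.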
# [2] = tested on: Influenza A virus; test: Antiviral activity against Influenza virus A/PR/8/34 infected in MDCK cells assessed as reduction in viral titer after 48 hrs by hemagglutinination assay; assay type: functional, A/Puerto Rico/8/1934(H1N1); conditions: for Activity: A/Puerto Rico/8/1934(H1N1)
# In short: (§1)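 MDCK monolayers grown to confluence in Iscove medium with 10% FBS and 2 mM L-glutamine. Infected with A/PR/8/34 at MOI 0.1 for 48 h in growth medium with 0.3% BSA, 0.22% bicarbonate and TPCK-trypsin. Compound or DMSO added at the start of infection and kept throughout. Supernatant titre measured by TCID50 on MDCK cells using hemagglutination (Reed–Muench).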
# [3] = tested on: MDCK; test: Cytotoxicity against MDCK cells up to 100 uM after 48 hrs; assay type: cell-based, Canis lupus familiaris; conditions: dog
# [4] = tested on: Influenza A virus; test: Antiviral activity against Influenza virus A/PR/8/34 infected in MDCK cells assessed as log reduction in viral replication at 1 uM after 48 hrs by hemagglutinination assay relative to control; assay type: functional, A/Puerto Rico/8/1934(H1N1); in short: as §1
# [5] = tested on: Influenza A virus; test: Antiviral activity against Influenza virus A/PR/8/34 infected in MDCK cells assessed as reduction in viral titer at 50 uM after 48 hrs by hemagglutinination assay; assay type: functional, organism-based; conditions: A/Puerto Rico/8/1934(H1N1)
# In short: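 Confluent MDCK monolayers infected with A/PR/8/34 at MOI 0.1, with compound at 50 µM present for the entire 48 h. Viral titre in supernatants expressed as logTCID50, read by hemagglutination on MDCK cells (Reed–Muench). DMSO-treated infected cells served as control.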
smiles,measurement,setting,value
COc1ccccc1C(=O)NCCCc1ccccc1,fold change (FC),[1],500
same,log10 TCID50,[2],5.8
Nc1ccccc1C(=O)NCCCc1ccccc1,Activity,[3],Non-toxic
same,FC,[4],>2
same,Activity,[2],Active
O=C(NCCCc1ccccc1)c1c(O)ccc2ccccc12,Activity,[2],Active
COc1ccc(/C=N/NC(=O)c2ccccc2O)cc1,Activity,[5],Active
O=C(CCCc1ccccc1)Nc1ccccc1O,Activity,[2],Active
O=C(NCCCc1ccccc1)c1cccc(O)c1,fold change (FC),[1],200
same,log10 TCID50,[2],6.2
O=C(N/N=C/c1ccc2c(c1)CCC2)c1ccccc1O,Activity,[3],Non-toxic
same,Activity,[5],Active
same,fold change (FC),[1],25
same,log10 TCID50,[2],7.1
O=C(Cc1ccccc1O)NCCc1ccccc1,Activity,[2],Active
O=C(NCCCc1ccccc1)c1ccccc1F,Activity,[2],inactive
O=C(N/N=C/c1ccc2ccccc2c1)c1ccccc1O,Activity,[5],Active
O=C(NCCCc1ccccc1)c1ccccc1O,Activity,[3],Non-toxic
same,fold change (FC),[1],630
same,log10 TCID50,[2],5.7
O=C(NCCCc1ccccc1)c1ccccc1Br,Activity,[2],inactive
O=C(NCCCc1ccccc1)c1ccccc1I,Activity,[2],Active
O=C(N/N=C/c1ccc(Cl)cc1)c1ccccc1O,Activity,[5],Active
O=C(NCCCc1ccccc1)c1ccc(O)cc1,fold change (FC),[1],100
same,log10 TCID50,[2],6.5
Nc1ccc(C(=O)NCCCc2ccccc2)c(O)c1,Activity,[2],Active
O=C(NCCc1ccccc1)c1ccccc1O,fold change (FC),[1],25
same,log10 TCID50,[2],7.1
Nc1ccc(Cl)cc1C(=O)NCCCc1ccccc1,Activity,[2],Active
O=C(NCCCc1ccccc1)c1nccc2ccccc12,Activity,[2],Active
O=C(N/N=C/c1ccccc1)c1ccccc1O,Activity,[5],Active
O=C(CCc1ccccc1O)Nc1ccccc1,Activity,[2],Active
Nc1ccc([N+](=O)[O-])cc1C(=O)NCCCc1ccccc1,Activity,[2],Active
O=C(NCCCc1ccccc1)c1cc2ccccc2cc1O,Activity,[2],Active
O=C(NCCCc1ccccc1)c1ccc2ccccc2n1,Activity,[2],Active
O=C(NCCCc1ccccc1)c1ccccn1,Activity,[2],Active
O=C(N/N=C/c1ccc([N+](=O)[O-])cc1)c1ccccc1O,Activity,[5],Active
N#Cc1ccccc1C(=O)NCCCc1ccccc1,Activity,[2],Active
CN(CCCc1ccccc1)C(=O)c1ccccc1O,Activity,[2],Active
O=C(NCCOc1ccccc1)c1ccccc1O,Activity,[2],Active
O=C(NCCCc1ccccc1)c1cc2ccccc2cn1,Activity,[2],Active
COc1ccc(N)c(C(=O)NCCCc2ccccc2)c1,Activity,[2],Active
O=C(NCCCc1ccccc1)c1ccccc1[N+](=O)[O-],fold change (FC),[1],100
same,log10 TCID50,[2],6.5
Nc1ccccc1C(=O)NCCOc1ccccc1,Activity,[2],Active
O=C(NCCCc1ccccc1)c1ccccc1Cl,Activity,[2],Active
O=C(CCc1ccccc1O)NCc1ccccc1,Activity,[2],Active
O=C(N/N=C/c1ccc(O)cc1)c1ccccc1O,Activity,[5],Active
O=C(NCCCc1ccccc1)c1ccc2ccccc2c1O,Activity,[2],Active
O=C(NCCCc1ccccc1)c1ccccc1,fold change (FC),[1],50
same,log10 TCID50,[2],6.8
O=C(NCCCCc1ccccc1)c1ccccc1O,Activity,[5],Active
Cc1ccccc1C(=O)NCCCc1ccccc1,fold change (FC),[1],158
same,log10 TCID50,[2],6.3
O=C(NCCCc1ccccc1)c1ccc2c(c1)OCO2,Activity,[2],Active

# From ChEMBL document CHEMBL1926504, “Design, synthesis, and evaluation of novel small molecule inhibitors of the influenza virus protein NS1” (Bioorg Med Chem, 2012)
